Test [1] deals with Bifunctional dihydrofolate reductase-thymidylate synthase (Plasmodium falciparum K1), P13922 [UNDEFINED MUTATION]. The test is described as follows: Ratio of binding affinity for mutant (C59R+S108N+I164L) to that of wild type dihydrofolate reductase. In short, it runs like this: (§1)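 Each ratio is Ki for the mutant PfDHFR divided by Ki for wild-type PfDHFR. The recombinant enzymes were expressed in E. coli BL21(DE3)pLysS and purified on methotrexate-Sepharose. Ki was derived assuming inhibitors compete with substrate binding.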

Test [2] deals with Bifunctional dihydrofolate reductase-thymidylate synthase (Plasmodium falciparum K1) (UniProt P13922). The test is described as follows: Ratio of binding affinity for mutant (N51I+C59R+S108N) to that of wild type dihydrofolate reductase. In short, it runs like this: as §1
Test [3] concerns the target Bifunctional dihydrofolate reductase-thymidylate synthase (Plasmodium falciparum K1, UniProt P13922, C59R/I164L/S108N). The test is described as follows: Binding affinity towards mutant dihydrofolate reductase (C59R+S108N+I164L DHFR) of Plasmodium falciparum.
Test [4] concerns the target Bifunctional dihydrofolate reductase-thymidylate synthase (Plasmodium falciparum K1, UniProt P13922, C59R/I164L/N51I/S108N). The test is described as follows: Binding affinity towards mutant dihydrofolate reductase (N51I+C59R+S108N+I164L DHFR) of Plasmodium falciparum.
For test [5], the target named is Bifunctional dihydrofolate reductase-thymidylate synthase (Plasmodium falciparum K1, UniProt P13922). The test is described as follows: Binding affinity towards wild-type dihydrofolate reductase of Plasmodium falciparum.
For test [6], the target named is Bifunctional dihydrofolate reductase-thymidylate synthase (Plasmodium falciparum K1, UniProt P13922, C59R/N51I/S108N). The test is described as follows: Binding affinity towards mutant dihydrofolate reductase (N51I+C59R+S108N DHFR) of Plasmodium falciparum.
For test [7], the system named is Bifunctional dihydrofolate reductase-thymidylate synthase (Plasmodium falciparum K1), P13922 [UNDEFINED MUTATION]. Put plainly: Ratio of binding affinity for mutant (N51I+C59R+S108N+I164L) to that of wild type dihydrofolate reductase. In short, it runs like this: as §1
For test [8], the system named is Vero. The test is described as follows: Relative antiplasmodial activity to cytotoxicity in Plasmodium falciparum Csl-2 infected Vero cells. The class given is functional.
In test [9] the test system is KB. The test is described as follows: Relative antiplasmodial activity to cytotoxicity in Plasmodium falciparum Csl-2 infected KB cells. It is filed as functional.
Test [10] has as its system Vero. The test is described as follows: Relative antiplasmodial activity to cytotoxicity in Plasmodium falciparum TM4/8.2 infected Vero cells. The class given is functional.
Test [11] deals with KB. The test is described as follows: In vitro cytotoxicity against Plasmodium falciparum infected KB cell line. As to conditions: Homo sapiens. The class given is functional, cell-based. In short, it runs like this: (§2)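 Cytotoxicity (IC50, μM) run against three mammalian lines: Vero (African green monkey kidney fibroblasts), KB (human epidermoid carcinoma) and BC (human breast cancer). Testing followed the Skehan et al. protocol.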

For test [12], the system named is KB. The test is described as follows: Relative antiplasmodial activity to cytotoxicity in Plasmodium falciparum TM4/8.2 infected KB cells. The class given is functional.
For test [13], the system named is Bifunctional dihydrofolate reductase-thymidylate synthase (Plasmodium falciparum K1), P13922 [UNDEFINED MUTATION]. Put plainly: Ratio of binding affinity for mutant (A16V+S108T) to that of wild type dihydrofolate reductase. In short, it runs like this:
as §1

The subject of test [14] is KB. The test is described as follows: Relative antiplasmodial activity to cytotoxicity in Plasmodium falciparum V1/S infected KB cells. It is filed as functional.
Test [15] has as its system BC. The test is described as follows: In vitro cytotoxicity against BC cell line. As to conditions: Homo sapiens.
For test [16], the system named is Vero. The test is described as follows: Relative antiplasmodial activity to cytotoxicity in Plasmodium falciparum V1/S infected Vero cells. The class given is functional.
The subject of test [17] is BC. Put plainly: Relative antiplasmodial activity to cytotoxicity in Plasmodium falciparum TM4/8.2 infected BC cells. It is filed as functional.
For test [18], the system named is Vero. The test is described as follows: In vitro cytotoxicity against Plasmodium falciparum infected vero cell line. As to conditions: Chlorocebus sabaeus. The class given is functional, cell-based. In short, it runs like this: as §2
Test [19] concerns the target Bifunctional dihydrofolate reductase-thymidylate synthase (Plasmodium falciparum K1, UniProt P13922, A16V/S108T). Put plainly: Binding affinity towards mutant dihydrofolate reductase (A16V+S108T DHFR) of Plasmodium falciparum.
In test [20] the test system is BC. Put plainly: Relative antiplasmodial activity to cytotoxicity in Plasmodium falciparum Csl-2 infected BC cells. It is filed as functional.

pIC50, pKi: −log10 of the molar value.

Bifunctional dihydrofolate reductase-thymidylate synthase (Plasmodium falciparum K1), P13922 [UNDEFINED MUTATION], sequence (P13922 whole entry, looked up, stated change not applied): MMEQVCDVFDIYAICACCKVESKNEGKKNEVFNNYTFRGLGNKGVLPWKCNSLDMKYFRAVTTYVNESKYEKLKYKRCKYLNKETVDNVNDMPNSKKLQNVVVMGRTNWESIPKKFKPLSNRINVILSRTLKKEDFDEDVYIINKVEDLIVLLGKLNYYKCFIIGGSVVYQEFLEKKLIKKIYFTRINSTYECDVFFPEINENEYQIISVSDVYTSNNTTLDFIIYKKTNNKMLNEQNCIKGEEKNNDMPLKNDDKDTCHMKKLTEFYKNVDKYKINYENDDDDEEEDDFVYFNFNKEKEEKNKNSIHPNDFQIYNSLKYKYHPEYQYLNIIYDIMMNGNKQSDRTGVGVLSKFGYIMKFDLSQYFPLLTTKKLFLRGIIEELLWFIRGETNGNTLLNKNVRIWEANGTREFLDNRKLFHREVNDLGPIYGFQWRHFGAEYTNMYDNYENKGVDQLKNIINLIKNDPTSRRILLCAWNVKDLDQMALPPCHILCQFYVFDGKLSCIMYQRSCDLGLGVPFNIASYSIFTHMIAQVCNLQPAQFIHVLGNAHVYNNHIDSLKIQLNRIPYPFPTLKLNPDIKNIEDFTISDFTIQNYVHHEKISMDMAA
Bifunctional dihydrofolate reductase-thymidylate synthase (Plasmodium falciparum K1, UniProt P13922, A16V/S108T), sequence (P13922 whole entry, looked up, stated change not applied): as above
Bifunctional dihydrofolate reductase-thymidylate synthase (Plasmodium falciparum K1, UniProt P13922, C59R/N51I/S108N), sequence (P13922 whole entry, looked up, stated change not applied): as above
Bifunctional dihydrofolate reductase-thymidylate synthase (Plasmodium falciparum K1, UniProt P13922, C59R/I164L/S108N), sequence (P13922 whole entry, looked up, stated change not applied): as above
Bifunctional dihydrofolate reductase-thymidylate synthase (Plasmodium falciparum K1, UniProt P13922, C59R/I164L/N51I/S108N), sequence (P13922 whole entry, looked up, stated change not applied): as above
Bifunctional dihydrofolate reductase-thymidylate synthase (Plasmodium falciparum K1), sequence (P13922 whole entry, looked up): as the sequence (P13922 whole entry, looked up, stated change not applied) above
Bifunctional dihydrofolate reductase-thymidylate synthase (Plasmodium falciparum K1, UniProt P13922), sequence (P13922 whole entry): as the sequence (P13922 whole entry, looked up, stated change not applied) above

Regarding `Cc1nc(N)nc(N)c1-c1cccc(Cl)c1`, the Ratio was 5.2 in [1], 3.4 in test [2] and 7.4 in test [7]. In addition, the pKi in test [3] is 8.01; in [4], 7.85; in test [5], 8.72; in test [6] it was 8.19.
For `COC(=O)CCCc1nc(N)nc(N)c1-c1cccc(Cl)c1`, the Ratio worked out at 3.6 in test [1], 1.5 in test [2] and 5.4 in [7]. The negative-log Ki (pKi) was 8.74 in test [3], 8.57 in test [4], 9.30 in test [5] and 9.11 in [6].
Regarding `NC1=NC(c2cccc(OCc3ccccc3)c2)N(c2cccc(Cl)c2)C(N)=N1` (stereo unspecified), the Safety ratio in the test on Vero [8] was more than 6.7; with KB [9] it was 1.1; in the test with Vero [10], more than 12.5; in the test with KB [12], 2; with KB [14], 1; with Vero [16] it was more than 6.1. Further, the Safety ratio in the test on BC [17] is 5.5; in the test on BC [20], 2.9. Further, the Ratio in test [1] came out at 1.6; in test [2], 1.4; in test [13], 1.4; in test [7], 3.3. Moreover, the pKi was 8.44 in test [3], 8.11 in test [4], 8.49 in test [6] and 8.49 in test [19]. The negative-log IC50 (pIC50) in the test with KB [11] is 5.10; in the test on BC [15] it was 4.66; in the test on Vero [18], less than 4.30.
With `NC1=NC(c2ccc(Oc3ccccc3)cc2)N(c2cccc(Cl)c2)C(N)=N1` (stereo unspecified), the Safety ratio is on record as more than 15.2 in the test on Vero [8]; 1.2 in the test with KB [9]; more than 76.9 in the test on Vero [10]; 6.2 with KB [12]; 1.2 in the test on KB [14]; more than 15.2 in the test on Vero [16]. Moreover, the Safety ratio in the test on BC [17] was found to be 8.3; with BC [20], 1.6. Further, the Ratio amounted to 0.5 in [1], 1.2 in test [2], 3.9 in [13] and 1.9 in test [7]. Also, the pKi in test [3] is 9.52; in test [4], 8.89; in [6], 9.05; in [19], 8.57. Besides, the negative logarithm of the IC50 (pIC50) with KB [11] was 5.40; in the test with BC [15] it was 5.28; with Vero [18] it was less than 4.30.
On to `NC1=NC(c2cccc(Oc3ccc(Cl)cc3)c2)N(c2cccc(Cl)c2)C(N)=N1` (stereo unspecified), for which the Safety ratio with Vero [8] stood at 10; in the test on KB [9], 2.3; in the test on Vero [10] it was 7.9; in the test with KB [12], 1.8; with KB [14] it was 2.2; in the test with Vero [16] it was 9.7. Also, the Safety ratio is reported as 2.6 in the test with BC [17] and 3.2 in the test on BC [20]. In addition, the Ratio was determined as 3.9 in test [1], 1.5 in test [2], 2.7 in test [13] and 6.1 in test [7]. Moreover, the pKi in test [3] was 8.29; in test [4], 8.10; in test [6] it was 8.72; in [19], 8.46. For the same compound, the pIC50 with KB [11] is 5.15; in the test with BC [15], 5.00; in the test with Vero [18], 4.51.
`CCCCCCCC1N=C(N)N=C(N)N1c1cccc(Cl)c1` (stereo unspecified): the Safety ratio was more than 357 with Vero [8]; 7.1 with KB [9]; more than 1250 with Vero [10]; 25 in the test on KB [12]; 0.4 in the test on KB [14]; more than 20 with Vero [16]. Also, the Safety ratio with BC [17] is reported as 45; in the test with BC [20], 12.9. In addition, the Ratio is 0.1 in test [1], 0.4 in [2], 1.4 in [13] and 0.3 in test [7]. Also, the pKi in test [3] was 9.52; in test [4] it was 9.10; in [6], 9.00; in test [19] it was 8.42. For the same compound, the negative logarithm of the IC50 (pIC50) is 6.00 in the test on KB [11], 5.74 in the test with BC [15] and less than 4.30 in the test with Vero [18].
With `NC1=NC(c2cccc(OCCCOc3cc(Cl)c(Cl)cc3Cl)c2)N(c2cccc(Cl)c2)C(N)=N1` (stereo unspecified), the Safety ratio with Vero [8] turned out to be 3.5; in the test on KB [9] it was 1.3; in the test on Vero [10], 6; with KB [12], 2.3; with KB [14], 0.8; in the test with Vero [16], 2.1. Moreover, the Safety ratio in the test on BC [17] turned out to be 3.3; in the test with BC [20], 1.9. Also, the Ratio in [1] was found to be 0.6; in [2] it was 0.5; in test [13], 0.7; in [7], 1.1. For the same compound, the negative logarithm of the Ki (pKi) in test [3] is 8.66; in test [4], 8.35; in [6], 8.70; in test [19] it was 8.59. For the same compound, the negative-log IC50 (pIC50) with KB [11] is 5.15; with BC [15] it was 5.00; in the test with Vero [18] it was 4.74.
Consider `CCCCCCC1(C)N=C(N)N=C(N)N1c1cccc(Cl)c1` (stereo unspecified), for which the Safety ratio in the test with Vero [8] was found to be 469; in the test on KB [9], 8.2; in the test with Vero [10], 3833; in the test with KB [12] it was 66.7; in the test on KB [14], 1.3; in the test with Vero [16] it was 71.9. The values for the Safety ratio in the test with BC [17] and in the test on BC [20] were 36.7 and 4.5, respectively. Further, the Ratio in test [1] was 5; in test [2], 2.3; in test [13], 41.9; in test [7], 6.58. The pKi was 7.92 in test [3], 7.80 in test [4], 8.26 in [6] and 7.00 in test [19]. Also, the results for the negative logarithm of the IC50 (pIC50) with KB [11], in the test with BC [15] and with Vero [18] were 5.40, 5.66 and 3.64, respectively.
For `NC1=NC(c2ccc(Oc3ccccc3)cc2)N(c2ccc(Cl)cc2)C(N)=N1` (stereo unspecified), the Safety ratio is more than 10.4 with Vero [8]; 1.5 in the test with KB [9]; more than 417 with Vero [10]; 58.3 in the test with KB [12]; 1 with KB [14]; more than 7.2 with Vero [16]. The Safety ratio in the test with BC [17] is reported as 71.7; in the test with BC [20], 1.8. Also, the Ratio stood at 363 in [1], 73.1 in test [2], 9.5 in test [13] and 555 in test [7]. Further, the negative logarithm of the Ki (pKi) was 6.84 in test [3], 6.65 in test [4], 7.53 in test [6] and 8.42 in test [19]. Moreover, the values for the negative-log IC50 (pIC50) in the test with KB [11], in the test on BC [15] and in the test on Vero [18] were 5.15, 5.07 and less than 4.30, respectively.
As for `CCCC1(C)N=C(N)N=C(N)N1c1cccc(Cl)c1` (stereo unspecified), the Safety ratio in the test on Vero [8] is reported as more than 1724; in the test on KB [9] it was 379; with Vero [10], more than 2778; with KB [12] it was 611; in the test on KB [14], 1.1; with Vero [16] it was 454. Further, the figures for the Safety ratio in the test on BC [17] and in the test with BC [20] were 356 and 221, respectively. Further, the Ratio in test [1] stood at 7.2; in [2], 2.1; in test [13], 102; in test [7], 8.53. Moreover, the negative logarithm of the Ki (pKi) was 7.48 in test [3], 7.40 in test [4], 8.01 in test [6] and 6.33 in test [19]. Also, the pIC50 was 3.96 with KB [11], 4.19 in the test with BC [15] and less than 3.30 with Vero [18].

A word on the pKi: it is the negative decadic logarithm of the Ki, by convention in mol/L. Read a low pKi as a large Ki. Broadly, the pIC50 is the IC50 on a negative log10 scale, so that one unit is a factor of ten.
